Bounds are passed on as bounds.

For assay [1], the target named is T1, Prostaglandin G/H synthase 2 (Homo sapiens) (UniProt P35354).
T1 sequence (whole entry): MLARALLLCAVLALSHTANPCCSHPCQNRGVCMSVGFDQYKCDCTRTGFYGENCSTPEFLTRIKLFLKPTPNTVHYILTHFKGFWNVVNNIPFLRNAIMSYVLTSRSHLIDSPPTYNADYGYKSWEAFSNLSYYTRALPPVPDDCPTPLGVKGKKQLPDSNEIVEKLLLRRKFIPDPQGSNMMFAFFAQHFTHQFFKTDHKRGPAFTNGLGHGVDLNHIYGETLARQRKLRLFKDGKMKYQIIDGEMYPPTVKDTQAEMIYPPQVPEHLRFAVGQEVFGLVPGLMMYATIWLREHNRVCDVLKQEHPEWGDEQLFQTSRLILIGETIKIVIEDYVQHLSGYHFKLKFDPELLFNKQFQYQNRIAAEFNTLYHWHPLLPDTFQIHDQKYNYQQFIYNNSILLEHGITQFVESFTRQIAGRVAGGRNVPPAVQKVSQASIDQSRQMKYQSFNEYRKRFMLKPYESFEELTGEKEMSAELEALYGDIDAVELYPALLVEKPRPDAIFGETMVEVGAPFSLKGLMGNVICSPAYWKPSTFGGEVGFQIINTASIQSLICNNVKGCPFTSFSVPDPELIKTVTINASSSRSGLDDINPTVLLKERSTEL
Description: Inhibition of COX2 (unknown origin) at 10 umol/l by ELISA relative to control.

Assay [2] in a line: Antioxidant activity assessed as hydrogen peroxide scavenging activity at 100 ug/ml relative to control. It is filed as functional.
Assay [3] relates to Mus musculus. Description: Antiinflammatory activity in para-xylene-induced mouse model of ear swelling assessed as edema at 100 mg/kg, ip (reference value: 8.70 +/- 0.90 mg). The assay is classed as functional. The essentials: (§1)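 Mouse ear swelling induced by para-xylene. Dosing was 100 mg/kg intraperitoneal with DMSO as vehicle, and the vehicle group was also given 100. Each group had 5 mice. Edema was recorded in mg as mean ± S.D., and the inhibition rate (%) was taken relative to the vehicle group. Indomethacin at 100 mg/kg served as the reference.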

Assay [4] has as its system Mus musculus. Description: Antiinflammatory activity in para-xylene-induced mouse model of ear swelling assessed as inhibition in swelling rate at 100 mg/kg, ip relative to control. The assay is classed as functional. In a few lines:
as §1

Assay [5] deals with Mus musculus. The assay can be described thus: Antiinflammatory activity in para-xylene-induced mouse model of ear swelling assessed as inhibition in swelling rate at 100 mg/kg, po treated for 1 hr followed by xylene addition relative to control. The assay is classed as functional. The essentials:
(§2)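 Mouse ear edema induced by para-xylene. A single oral dose of 100 mg/kg was given at set intervals (1, 2, 3, 4, 5 or 24 h) before xylene was applied. Each group had 5 mice. The inhibition rate (%) was taken relative to the vehicle group. Indomethacin at 100 mg/kg served as the reference.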

The subject of assay [6] is Mus musculus. Description: Antiinflammatory activity in para-xylene-induced mouse model of ear swelling assessed as inhibition in swelling rate at 100 mg/kg, po treated for 2 hrs followed by xylene addition relative to control. It is filed as functional. The essentials:
as §2

Assay [7] has as its system Mus musculus. The assay can be described thus: Antiinflammatory activity in para-xylene-induced mouse model of ear swelling assessed as inhibition in swelling rate at 100 mg/kg, po treated for 3 hrs followed by xylene addition relative to control. The assay is classed as functional. In a few lines: as §2
The subject of assay [8] is Mus musculus. The assay can be described thus: Antiinflammatory activity in para-xylene-induced mouse model of ear swelling assessed as inhibition in swelling rate at 100 mg/kg, po treated for 4 hrs followed by xylene addition relative to control. It is filed as functional. The essentials: as §2
Assay [9] concerns Mus musculus. Description: Antiinflammatory activity in para-xylene-induced mouse model of ear swelling assessed as inhibition in swelling rate at 100 mg/kg, po treated for 5 hrs followed by xylene addition relative to control. It is filed as functional. The essentials:
as §2

Assay [10] concerns Mus musculus. The assay can be described thus: Antiinflammatory activity in para-xylene-induced mouse model of ear swelling assessed as inhibition in swelling rate at 100 mg/kg, po treated for 24 hrs followed by xylene addition relative to control. The assay is classed as functional. The essentials:
as §2

For assay [11], the system named is Mus musculus. The assay can be described thus: Antiinflammatory activity in para-xylene-induced mouse model of ear swelling assessed as inhibition in swelling rate at 50 mg/kg, po treated for 2 hrs followed by xylene addition relative to control. The assay is classed as functional. The essentials: (§3)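 Mouse ear edema induced by para-xylene. Oral doses were 25, 50 or 100 mg/kg, given 2 h before xylene was applied. Each group had 5 mice. The inhibition rate (%) was taken relative to the vehicle group, with indomethacin as the positive control.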

The test system of assay [12] is Mus musculus. The assay can be described thus: Antiinflammatory activity in para-xylene-induced mouse model of ear swelling assessed as inhibition in swelling rate at 25 mg/kg, po treated for 2 hrs followed by xylene addition relative to control. The assay is classed as functional. The essentials: as §3
Assay [13] can be described thus: Antioxidant activity assessed as ABTS radical scavenging activity by spectrophotometric analysis. It is filed as functional. In a few lines:
(§4)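 Radical scavenging by ABTS, DPPH or hydroxyl radical, read spectrophotometrically. Activity was calculated from the percentage decrease in absorbance, with resveratrol as the positive control. Values are given with the standard deviation (SD).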

The nature of assay [14]: Antioxidant activity assessed as DPPH radical scavenging activity by spectrophotometric analysis. It is filed as functional. In a few lines:
as §4
(In general: Loss of DPPH colour is used to gauge radical scavenging.)

The nature of assay [15]: Antioxidant activity assessed as hydroxyl radical scavenging activity by spectrophotometric analysis. It is filed as functional. In a few lines:
as §4

In turn, `Cc1cccc(-c2nnc(COc3ccc(/C=N/Nc4nc5ccccc5s4)cc3)o2)c1` gave an inhibition in assay [1] of 35%.

For the compound `C/C(=N\c1ccc([N+](=O)[O-])cc1)N1N=C(c2ccc(-c3ccccc3)cc2)OC1c1ccccc1O` (stereo not given), the Activity in assay [2] was under 51.2%.

In the case of `COc1ccc2c(c1)c(CC(=O)O)c(C)n2C(=O)c1ccc(Cl)cc1` [INDOMETHACIN], the Activity with Mus musculus [3] was found to be 5.15 mg. Also, the inhibition in vivo at 100 mg/kg in the assay with Mus musculus [4] is 43.6%; in the assay with Mus musculus [5], 25.3%; with Mus musculus [6] it was 52.3 to 58.3%; with Mus musculus [7], 46.1%; with Mus musculus [8], 30.4%; with Mus musculus [9], 19.2%. For the same compound, the inhibition in vivo at 100 mg/kg in the assay with Mus musculus [10] amounted to 12.5%. Further, the inhibition in vivo at 50 mg/kg in the assay on Mus musculus [11] is 25.9%. For the same compound, the inhibition in vivo at 25 mg/kg in the assay on Mus musculus [12] was 19.1%.

For `Oc1ccc(/C=C/c2cc(O)cc(O)c2)cc1` [RESVERATROL], the concentration for half-maximal inhibition (IC50) is 1420 µM in assay [13], 990 µM in assay [14] and 370000 µM in [15].

By inhibition is commonly meant the percentage by which the read-out fell short of the control. The inhibition in vivo is the relative decrease from the control value, in per cent. Usually IC50 stands for the point on the concentration scale where inhibition reaches its midpoint.

(Values after ChEMBL document CHEMBL4622871, “Synthesis, biological evaluation of benzothiazole derivatives bearing a 1,3,4-oxadiazole moiety as potential anti-oxidant and anti-inflammatory agents” (Bioorg Med Chem Lett, 2020).)
